This note sets out measurements from ChEMBL document CHEMBL1833817, “Synthesis and cytotoxicity of 8-cyano-3-substitutedalkyl-5-methyl-4-methylene-7-methoxy-3,4-dihydropyrido[4,3-d]pyrimidines” (Bioorg Med Chem Lett, 2011).

What is called pIC50 is the negative decadic logarithm of the IC50, by convention in mol/L.

pIC50: −log10 of the molar value. Where only a bound is given, the exact number is not on record here.

Holding throughout (assay type): functional, cell-based
For one test, the system named is KB. The test can be described thus: Cytotoxicity against human KB cells after 3 days by MTT assay. Particulars: 72 h. In a few lines:
(§1)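 Exponential-phase cells seeded at 5 × 10⁴–1 × 10⁵ cells/mL in fresh medium, grown overnight, then treated with compounds dissolved in DMSO at selected concentrations for 3 days. MTT in PBS (10 mg/mL stock) added for 3 h. Formazan dissolved in DMSO and read at 540 nm, with PBS lacking MTT as blank. Inhibition rate taken from averaged OD; IC50 = concentration giving 50% growth inhibition. Coefficients of variation <10%.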
A general note: Tetrazolium assays rely on reduction of a dye to a coloured formazan, in cell work by metabolically active cells.

Test [1] can be described thus: Cytotoxicity against human CNE2 cells after 3 days by MTT assay. To be noted: CNE-2, 72 h. In a few lines:
as §1

The next test deals with MGC-803. The test can be described thus: Cytotoxicity against human MGC803 cells after 3 days by MTT assay. Particulars: MGC-803, 72 h. In a few lines: as §1

Consider `C=C1c2c(C)nc(OC)c(C#N)c2N=CN1Cc1ccc(Cl)cc1`, for which the pIC50 in the test with KB is 4.70.

Regarding `C=C1c2c(C)nc(OC)c(C#N)c2N=CN1Cc1ccc(C)cc1`, the pIC50 in the test with KB is 6.32; in test [1], 6.82; with MGC-803, 6.23.

In turn, `COc1nc(C)c2c(C)ncnc2c1C#N` had a pIC50 in the test with KB of under 4.30.

With `C=C1c2c(C)nc(OC)c(C#N)c2N=CN1Cc1ccco1`, the pIC50 in the test on KB is under 4.30.

`C=C1c2c(C)nc(OC)c(C#N)c2N=CN1CCCCCC`: in the test on KB, the pIC50 was under 4.30.

Consider `C=C1c2c(C)nc(OC)c(C#N)c2N=CN1CC`, for which, in the test with KB, the pIC50 is under 4.30.

Regarding `C=C1c2c(C)nc(OC)c(C#N)c2N=CN1CCC`, in the test with KB, the pIC50 is under 4.30.

Consider `C=C1c2c(C)nc(OC)c(C#N)c2N=CN1Cc1ccccc1`, for which the pIC50 in the test with KB is under 4.30.

On to `C=C1c2c(C)nc(OC)c(C#N)c2N=CN1Cc1ccc(OC)cc1`, for which the pIC50 with KB was 6.17; in test [1], 6.74; in the test on MGC-803, 6.17.

In the test on KB, `C=C1c2c(C)nc(OC)c(C#N)c2N=CN1CCc1ccc(Cl)cc1` showed a negative logarithm of the IC50 (pIC50) of under 4.30.

In turn, `C=C1c2c(C)nc(OC)c(C#N)c2N=CN1Cc1cccc(C)c1` gave a pIC50 with KB of 4.43.
